From PMC3446773 (Cancer research, 2009)

Experiments:
MDA-MB-231 cells [1] = test: In vitro invasion assay through Matrigel-coated transwell membranes; type: cell-based, human; conditions: P < 0.05
[2] = biological target: T1, recombinant hemagglutinin-tagged ATX (ATX-HA) (Homo sapiens, UniProt Q13822); test: ATX assay, hydrolysis of fluorogenic substrate FS-3; type: biochemical; conditions: for ATX inhibition: 10 μmol/L, FS-3 substrate 1 μmol/L, 2 h, 37°C; for IC50: read-out: ATX inhibition IC50, FS-3 substrate, 0.01 to 10 μmol/L
Outline: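 Mixed with FS-3 (final 1 µmol/L) and test compound (0.01–10 µmol/L) in assay buffer with BSA. Fluorescence read at ex 485/em 538 nm over 2 h, 37°C. The 0–120 min difference was normalized to vehicle; triplicate wells, % inhibition; Student's t test.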

human LPA5 = human LPA5 (Homo sapiens, UniProt Q9H1C0); test: Ca2+ mobilization assay, LPA5 expressed in RH7777 cells; type: cell-based; conditions: for LPA5 ligand type: transiently transfected; for LPA5 E max: at 10 μmol/L
Outline: (§1)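 Intracellular Ca2+ mobilization measured in RH7777 cells expressing the human receptor (LPA1, LPA2, LPA3 or LPA5); parental line intrinsically unresponsive to LPA. Both activation and inhibition of LPA responses tested. Quadruplicate tests; EC50, IC50 and Ki derived by sigmoid curve fitting.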

human LPA4 = human LPA4 (Homo sapiens, UniProt Q99677); test: Ca2+ mobilization assay, LPA4 expressed in CHO cells; type: cell-based; conditions: for LPA4 ligand type: Ca2+ mobilization, CHO cells; for LPA4 inhibition: at 30 μmol/L (400 nmol/L LPA)
[3] = tested on: MDA-MB-231 orthotopic breast tumor xenograft; test: Orthotopic breast cancer xenograft in nude mice; type: in vivo, nu/nu mice; conditions: for Tumor volume relative to control group: 3 mg/kg i.p., P < 0.01, 1b vs 1a not different (P = 0.16); for Blood vessel density in tumor (CD31 staining): 10 mg/kg i.p. alone, four doses; for Tumor size relative to controls: 10 mg/kg i.p., twice per week for 2 wk, starting 2 wk after cell transplantation
Outline: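 Female nu/nu mice, 4–6 wk, anesthetized with ketamine/xylazine i.p. Trypsinized MDA-MB-231 cells in cross-linkable ECM (5 × 10^7 cells/mL) were injected into the fourth mammary fat pad (200 µL; 100 µL in 3 mg/kg study). From 2 wk after implant, i.p. twice weekly for 2 wk; six mice/group; saline control. Arms: test compound 10 mg/kg, Taxol 10 mg/kg, Taxol week 1 then compound week 2; diastereomers 3 mg/kg. Volume = width² × length/2.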

human LPA1 = human LPA1 (Homo sapiens, UniProt Q92633); test: Ca2+ mobilization assay, LPA1 expressed in RH7777 cells; type: cell-based; conditions: for Ki: read-out: LPA1 Ki; for IC50: read-out: LPA1 antagonist IC50
Outline: as §1

MDA-MB-231 cells [4] = test: Scratch wound assay; type: cell-based, human; conditions: for Effect on MDA-MB-231 cell migration: 10 and 40 μmol/L, 24 h
human LPA2 = human LPA2 (Homo sapiens, UniProt Q9HBW0); test: Ca2+ mobilization assay, LPA2 expressed in RH7777 cells; type: cell-based; conditions: for Ki: read-out: LPA2 Ki; for IC50: read-out: LPA2 antagonist IC50
Outline: as §1

human LPA3 = biological target: T2, human LPA3 (Homo sapiens, UniProt Q9UBY5); test: Ca2+ mobilization assay, LPA3 expressed in RH7777 cells; type: cell-based; conditions: for LPA3 ligand type / Ki / IC50: Ca2+ mobilization, RH7777 cells; for Ki: read-out: LPA3 Ki; for IC50: read-out: LPA3 antagonist IC50
T2 sequence (Q9UBY5 1-353): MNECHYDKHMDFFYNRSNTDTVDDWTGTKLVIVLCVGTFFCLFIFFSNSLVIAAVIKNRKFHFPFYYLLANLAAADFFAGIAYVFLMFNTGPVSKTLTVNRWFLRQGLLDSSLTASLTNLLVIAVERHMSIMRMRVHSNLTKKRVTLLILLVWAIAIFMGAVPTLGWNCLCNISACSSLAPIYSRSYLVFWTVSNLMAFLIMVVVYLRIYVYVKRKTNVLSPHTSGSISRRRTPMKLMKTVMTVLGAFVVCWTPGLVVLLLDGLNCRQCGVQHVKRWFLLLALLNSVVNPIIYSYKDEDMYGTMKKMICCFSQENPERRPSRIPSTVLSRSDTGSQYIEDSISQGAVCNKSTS
Outline: as §1

[5] = biological target: T1, recombinant hemagglutinin-tagged ATX (ATX-HA); conditions: at 10 μmol/L; previously observed; cited from earlier work
[6] = Ca2+ mobilization, RH7777 cells

Sequence of human LPA4 (Q99677 whole entry): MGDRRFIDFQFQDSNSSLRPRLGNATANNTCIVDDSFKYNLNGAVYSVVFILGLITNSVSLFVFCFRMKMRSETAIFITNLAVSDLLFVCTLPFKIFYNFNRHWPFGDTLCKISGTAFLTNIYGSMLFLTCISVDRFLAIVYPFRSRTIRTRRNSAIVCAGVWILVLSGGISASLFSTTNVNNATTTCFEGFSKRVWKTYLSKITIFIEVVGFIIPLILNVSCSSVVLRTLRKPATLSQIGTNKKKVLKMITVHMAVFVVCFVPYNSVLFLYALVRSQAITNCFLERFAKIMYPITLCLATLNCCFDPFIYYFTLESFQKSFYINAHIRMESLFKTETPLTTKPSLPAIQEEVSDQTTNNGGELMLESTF
Sequence of human LPA2 (Q9HBW0 whole entry): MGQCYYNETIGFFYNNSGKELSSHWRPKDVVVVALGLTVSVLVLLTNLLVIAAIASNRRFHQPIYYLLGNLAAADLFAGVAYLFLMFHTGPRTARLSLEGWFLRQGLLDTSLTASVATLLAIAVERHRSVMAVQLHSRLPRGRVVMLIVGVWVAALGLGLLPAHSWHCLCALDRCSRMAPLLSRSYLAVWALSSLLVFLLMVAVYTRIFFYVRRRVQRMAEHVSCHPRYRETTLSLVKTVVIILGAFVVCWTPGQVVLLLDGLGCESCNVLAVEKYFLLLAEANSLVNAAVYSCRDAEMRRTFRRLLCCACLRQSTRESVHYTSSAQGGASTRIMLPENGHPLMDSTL
Sequence of human LPA1 (Q92633 whole entry): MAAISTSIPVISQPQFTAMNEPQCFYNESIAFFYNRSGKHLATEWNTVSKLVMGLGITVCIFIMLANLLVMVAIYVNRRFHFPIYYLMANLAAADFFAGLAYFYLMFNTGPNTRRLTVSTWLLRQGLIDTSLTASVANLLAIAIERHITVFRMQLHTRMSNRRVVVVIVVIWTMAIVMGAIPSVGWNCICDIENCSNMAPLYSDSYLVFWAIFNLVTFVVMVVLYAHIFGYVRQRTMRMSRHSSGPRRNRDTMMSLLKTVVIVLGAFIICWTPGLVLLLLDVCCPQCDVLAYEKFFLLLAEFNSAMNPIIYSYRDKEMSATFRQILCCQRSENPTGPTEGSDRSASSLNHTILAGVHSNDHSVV
Sequence of human LPA5 (Q9H1C0 whole entry): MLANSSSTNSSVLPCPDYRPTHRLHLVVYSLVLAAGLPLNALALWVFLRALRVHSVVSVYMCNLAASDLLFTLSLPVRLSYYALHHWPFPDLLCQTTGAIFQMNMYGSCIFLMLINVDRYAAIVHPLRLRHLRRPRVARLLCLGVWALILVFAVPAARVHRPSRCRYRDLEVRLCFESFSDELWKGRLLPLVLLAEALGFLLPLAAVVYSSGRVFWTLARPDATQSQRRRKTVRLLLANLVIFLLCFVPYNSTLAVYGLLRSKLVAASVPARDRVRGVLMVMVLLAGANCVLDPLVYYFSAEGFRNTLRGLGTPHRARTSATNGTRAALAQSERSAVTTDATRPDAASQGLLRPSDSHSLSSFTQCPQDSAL

In the case of CCCCCCCCCCCCCCCC(=O)OC[C@@H](O)C[C@@H](Br)P(=O)(O)O [1a], the “Inhibition of MDA-MB-231 invasion” value (MDA-MB-231 cells [1]) is reported as ~ 52%, the ATX inhibition [2] is reported as 98.1 ± 2.3% inhibition (10 μmol/L) and the IC50 [2] is reported as 165 nM. The LPA5 ligand type (human LPA5; [6]) was “Partial agonist”, the “LPA5 E max” value (human LPA5) was 64% and the LPA4 ligand type (human LPA4) was “Antagonist”. The LPA4 inhibition (human LPA4) was 35.1%, the “Tumor volume relative to control group” value [3] was “significantly decreased the tumor volume” and the LPA1 ligand type (human LPA1) was “Antagonist”. For the same compound, the Ki (human LPA1) was 273 nM, the IC50 (human LPA1) was 648 nM and the “Effect on MDA-MB-231 cell migration” value (MDA-MB-231 cells [4]) was “inhibited the MDA-MB-231 cell migration”. For the same compound, the LPA2 ligand type (human LPA2) was “Antagonist”, the Ki (human LPA2) was 250 nM and the IC50 (human LPA2) was 288 nM. The LPA3 ligand type (human LPA3) was “Antagonist”, the Ki (human LPA3) was 1830 nM and the IC50 (human LPA3) was 4440 nM.

In the case of CCCCCCCCCCCCCCCC(=O)OC[C@@H](O)C[C@H](Br)P(=O)(O)O [1b], the “Inhibition of MDA-MB-231 invasion” value (MDA-MB-231 cells [1]) is reported as ~ 52%, the ATX inhibition [2] is reported as 99.4 ± 2.7 % Inhibition (10 μmol/L) and the IC50 [2] is reported as 22 nM. For the same compound, the LPA5 ligand type (human LPA5; [6]) was “Antagonist”, the Ki (human LPA5; read-out: LPA5 Ki, Ca2+ mobilization, RH7777 cells) was 376 nM and the IC50 (human LPA5; read-out: LPA5 antagonist IC50, Ca2+ mobilization, RH7777 cells) was 977 nM. For the same compound, the LPA4 ligand type (human LPA4) was “Antagonist”, the LPA4 inhibition (human LPA4) was 33.1% and the “Tumor volume relative to control group” value [3] was “significantly decreased the tumor volume”. The LPA1 ligand type (human LPA1) was “Antagonist”, the Ki (human LPA1) was 752 nM and the IC50 (human LPA1) was 2080 nM. The “Decrease of MDA-MB-231 cell migration vs untreated control” value (MDA-MB-231 cells [4]; 40 μmol/L, P < 0.05) was 57%, the “Effect on MDA-MB-231 cell migration” value (MDA-MB-231 cells [4]) was “inhibited the MDA-MB-231 cell migration” and the LPA2 ligand type (human LPA2) was “Antagonist”. For the same compound, the Ki (human LPA2) was 241 nM, the IC50 (human LPA2) was 275 nM and the LPA3 ligand type (human LPA3) was “Antagonist”. The Ki (human LPA3) was 623 nM and the IC50 (human LPA3) was 2090 nM.

In the case of CC(=O)O[C@H]1C(=O)[C@@]2(C)[C@H]([C@H](OC(=O)c3ccccc3)[C@]3(O)C[C@H](OC(=O)[C@H](O)[C@@H](NC(=O)c4ccccc4)c4ccccc4)C(C)=C1C3(C)C)[C@]1(OC(C)=O)CO[C@@H]1C[C@@H]2O [Taxol, reference compound], the “Blood vessel density in tumor (CD31 staining)” value [3] is reported as “statistically different from the control” and the “Tumor size relative to controls” value [3] is reported as “reduction of tumor size relative to controls”.

For CCCCCCCCCCCCCCCC(=O)OCC(O)CC(Br)P(=O)(O)O (stereo not drawn) [compound 1, palmitoyl α-bromomethylenephosphonate], the ATX activity inhibited [5] is given as “over 98%”, the ATX inhibition [2] is given as 102 ± 2.7% inhibition (10 μmol/L) and the LPA5 ligand type (human LPA5; [6]) is given as “Partial agonist”. For the same compound, the “LPA5 E max” value (human LPA5) was 54%, the EC50 (human LPA5; read-out: LPA5 agonist EC50, Ca2+ mobilization, NS = non-saturated) was 1280 nM and the LPA4 ligand type (human LPA4) was “Antagonist”. For the same compound, the LPA4 inhibition (human LPA4) was 13.9%, the “Blood vessel density in tumor (CD31 staining)” value [3] was “significantly lower blood vessel density” and the “Tumor size relative to controls” value [3] was “reduction of tumor size relative to controls”. For the same compound, the “Blood vessel density in tumor (CD31 staining), sequential treatment” value ([3]; Taxol (10 mg/kg, two doses) then BrP-LPA 1 (10 mg/kg, two doses), i.p.) was “statistically different from the control”, the “Tumor size relative to controls, sequential treatment” value ([3]; two injections of Taxol (10 mg/kg) week 1, then two injections of BrP-LPA 1 (10 mg/kg) week 2, i.p.) was “reduction of tumor size relative to controls” and the LPA1 ligand type (human LPA1) was “Antagonist”. For the same compound, the Ki (human LPA1) was 805 nM, the IC50 (human LPA1) was 4520 nM and the “Effect of mixed diastereomers on cell migration” value (MDA-MB-231 cells [4]; data not shown) was “intermediate inhibition of cell migration”. The LPA2 ligand type (human LPA2) was “Antagonist”, the Ki (human LPA2) was 245 nM and the IC50 (human LPA2) was 468 nM. For the same compound, the LPA3 ligand type (human LPA3) was “Antagonist” and the LPA3 inhibition (human LPA3; at 30 μmol/L (200 nmol/L LPA)) was 71.3%.
